From PubChem
pPAFAH inh = inhibitors of human plasma PAF acetylhydrolase (pPAFAH); Q13093; 330,000 tested, 1.5% active; recombinant pPAFAH, FP-rhodamine probe fluorescence polarization; inhibition, % at 3.39 µM;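 active means inhibition above the mean inhibition across the screen plus 3 SD, cut at about 25% in these data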;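 further: inhibitors block binding of the rhodamine activity-based probe so polarization drops; 0% = enzyme with DMSO and 100% = wells lacking pPAFAH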
ASAP1 GAP inh = blocks human ASAP1-stimulated Arf1 GTP hydrolysis | 360,000 tested, 0.19% active | inhibition, % at 16.5 µM | Q9ULH1 | AID 624377 | GDP FP detection; in the data active means inhibition above about 25%;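 further: 0% = vehicle with enzyme and substrate and 100% = no enzyme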
PAFAH1B2 inh = PAFAH1B2 (human) inhibition. recombinant PAFAH1B2, FP-rhodamine activity probe, fluorescence polarization. inhibition, % at 3.39 µM. P68402. 340,000 tested, 1.2% active;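 active means inhibition above the mean of all tested compounds plus 3 SD, cut at about 24% in these data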;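 further: 0% = enzyme with DMSO and 100% = wells lacking PAFAH1B2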
Target sequence (P68402 whole entry, looked up): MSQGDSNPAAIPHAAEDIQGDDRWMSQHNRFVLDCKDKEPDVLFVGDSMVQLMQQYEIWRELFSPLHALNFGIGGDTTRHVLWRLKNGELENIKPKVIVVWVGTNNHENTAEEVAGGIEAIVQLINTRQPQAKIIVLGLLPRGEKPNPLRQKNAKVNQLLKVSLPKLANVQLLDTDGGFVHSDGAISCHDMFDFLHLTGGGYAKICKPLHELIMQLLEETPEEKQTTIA
PAFAH1B3 FP inh = inhibitors of human PAFAH1B3; recombinant PAFAH1B3, FP-rhodamine probe, fluorescence polarization; Q15102; 340,000 tested, 0.28% active; inhibition, % at 3.39 µM;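 active means inhibition above the screen-wide average of all tested compounds plus 3 SD, cut at about 25% in these data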;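 further: 0% = enzyme with DMSO only and 100% = wells lacking PAFAH1B3 protein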
Target sequence (Q15102 whole entry, looked up): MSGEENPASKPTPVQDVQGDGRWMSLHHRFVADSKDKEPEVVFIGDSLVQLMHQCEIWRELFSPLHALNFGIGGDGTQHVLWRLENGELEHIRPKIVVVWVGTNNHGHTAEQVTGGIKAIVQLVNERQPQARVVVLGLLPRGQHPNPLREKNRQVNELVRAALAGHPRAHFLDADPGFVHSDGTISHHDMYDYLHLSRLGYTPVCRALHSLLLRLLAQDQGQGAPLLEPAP
PAFAH2 inh = inhibitors of human PAFAH2; inhibition, % at 3.39 µM; recombinant PAFAH2, FP-rhodamine activity probe, fluorescence polarization; 340,000 tested, 0.99% active;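 active means inhibition above the mean over all tested compounds plus 3 SD, cut at about 30% in these data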;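 further: inhibitors block probe labeling of enzyme so polarization drops; 0% = enzyme with DMSO and 100% = wells lacking PAFAH2 protein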
ARFGAP1 inhibitor = inhibitors of rat ARFGAP1; 360,000 tested, 0.26% active; inhibition, % at 16.5 µM; Q62848; Arfgap1-stimulated ARF1 GTP hydrolysis, GDP FP detection;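 active means inhibition above a per-plate limit, mean inhibition of low control wells plus 3 SD, cut at about 25% in these data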;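 further: 0% = DMSO wells with enzyme and 100% = wells lacking Arfgap1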
Target sequence (Q62848 1-136 limits assumed): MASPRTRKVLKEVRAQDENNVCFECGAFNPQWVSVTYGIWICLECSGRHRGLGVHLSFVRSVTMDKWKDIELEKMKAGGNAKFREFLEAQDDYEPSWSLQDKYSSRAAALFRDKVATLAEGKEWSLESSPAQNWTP
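System: truncated rat Arfgap1 GAP domain / Benchmarks: high control wells lacking Arfgap1, low control full reaction with DMSO / Times: compound-enzyme preincubation 20 min, reaction 120 min, detection 60 min, 25 °C / Repeats: one replicate per compound / Also added: human ARF1(Δ1-17)-GTP substrate / Measured by: Tracer-displacement fluorescence polarization with EDTA stop, 620/688 nm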
PAFAH2 confirm = confirmation of human PAFAH2 inhibitors | recombinant PAFAH2, FP-rhodamine activity probe, fluorescence polarization | AID 493030 | inhibition, % at 3.39 µM | shares compounds with PAFAH2 inh | 2,300 tested, 65% active;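 active means mean inhibition over three repeats above a set limit taken from the earlier primary screen, cut at about 30% in these data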;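 further: inhibitor blocks binding of rhodamine activity probe so polarization falls; 0% = enzyme with DMSO and 100% = wells lacking PAFAH2 protein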
The depositor's hits bear a star; nt = no result given. The list is not random: actives were taken first. Their share in the collection is about 2.8%.

SMILES	pPAFAH inh	ASAP1 GAP inh	PAFAH1B2 inh	PAFAH1B3 FP inh	PAFAH2 inh	ARFGAP1 inhibitor	PAFAH2 confirm
O=C(NC(=S)/C(=C1\CCCCCN1)[N+](=O)[O-])c1ccccc1	3.9	nt	4.7	2.2	-2.3	nt	nt
Cc1ccc(-c2nnc(COC(=O)c3cccs3)o2)cc1	4.6	-4.8	7.3	-4.5	53.9*	5.6	37.9*
C[C@H]1CN([C@@H](C)CO)C(=O)CCCn2nncc2CO[C@@H]1CN(C)Cc1cccc2c1OCCCO2	nt	7.4	nt	nt	nt	7.5	nt
O=C(COC(=O)c1ccc2c(c1)OCO2)Nc1ccccc1F	5.7	3.6	1.9	7.4	53.7*	15.7	48.6*
CCc1ccc(NC(=O)COC(=O)CCC2CCCC2)cc1	21.6	-8.4	7.9	10.2	20.1	8.2	nt
CC(CCc1ccccc1)NC(=O)COC(=O)CC1CC2CCC1C2 (centres undefined)	18.8	3.6	14.7	4.6	29.8*	12.4	20.5
COc1cccc(/C=C/C(=O)OCC(=O)Nc2cc(C(F)(F)F)ccc2Cl)c1	1.7	-12.8	-2.9	2.1	33.0*	12.7	23.8
COc1cc(SC)ccc1C(=O)NC1CCCCC1	2.9	-7.5	10.3	8.1	0.0	9.5	nt
O=C(COC(=O)C1=COCCO1)Nc1ccc2c(c1)OCO2	6.2	4.2	3.1	5.4	69.4*	-2.9	51.7*
COc1cccc(OC)c1C(=O)OCC(=O)NCCCc1ccccc1	6.3	13.3	9.3	-2.5	2.3	5.0	nt
CCOC(=O)C1CCN(C(=O)c2cc3cc4ccc(OC)cc4nc3o2)CC1	3.1	4.6	0.6	2.6	1.8	-4.5	nt
O=C(COC(=O)C1=Cc2ccccc2OC1)NCc1ccco1	4.3	-0.7	-7.5	-4.5	20.0	4.7	nt
COc1ccc(C(=O)OCCOc2cccc(Cl)c2)cc1S(=O)(=O)N1CCOCC1	4.3	-1.2	7.9	13.1	35.0*	5.3	19.2
CCc1nc2ccc(C(=O)NCCCN3CCN(c4ccc(F)cc4)CC3)cc2nc1CC	6.9	-14.9	5.7	3.1	0.9	-10.8	nt
O=C(CN1CC(c2ccccc2)CC1=O)Nc1ccc2c(c1)OCO2 (centres undefined)	2.5	0.7	0.0	-6.2	31.9*	-14.3	13.8
CCCCNC(=O)c1onc(CSc2ccccc2F)c1C(=O)O	1.9	-15.8	6.4	10.2	22.8	-3.4	nt
COc1ccc(NC(=O)c2ccc(-c3nn(C)c(=O)c4ccccc34)cc2)cc1	2.7	-7.2	-0.3	19.4	35.2*	-2.5	7.7
CC(Sc1ncccn1)C(=O)NNC(=O)c1cccc(Cl)c1 (centres undefined)	-1.5	-5.4	2.0	4.2	0.9	-2.5	nt
CC(CC(=O)Nc1ccc2c(c1)c(=O)n(C)n2-c1ccccc1F)c1ccccc1 (centres undefined)	nt	1.6	nt	nt	nt	6.9	nt
COCCN(CC1CCCN(C2Cc3ccccc3C2)C1)C(=O)CSC (centres undefined)	-2.5	-3.4	1.6	0.5	36.9*	4.9	22.6
COC(=O)c1cc2c(c3c4cc(C)ccc4n(S(=O)(=O)c4ccc(C)cc4)c13)C(=O)N(Cc1ccc(N(C)C)cc1)C2	nt	-0.9	nt	nt	nt	16.2	nt
Cc1ccc(C(=O)n2nc(-n3cccc3)c3c(C)cc(C)nc32)cc1	nt	9.5	2.0	9.7	48.9*	-2.6	51.4*
COC(=O)c1ccc(COC(=O)c2cccn2C)o1	-0.6	6.5	6.0	11.2	3.0	-3.3	nt
CC(=O)Nc1ccc(C(=O)N/C(=C/c2ccccc2)C(=O)N2CCCCC2)cc1	6.1	-2.1	3.1	4.6	6.3	-6.7	nt
CN(C(=O)COC(=O)c1ccc2c(c1)OCO2)C1CCCCC1	5.3	9.5	9.0	9.3	66.7*	-2.3	67.1*
SMILES	pPAFAH inh	ASAP1 GAP inh	PAFAH1B2 inh	PAFAH1B3 FP inh	PAFAH2 inh	ARFGAP1 inhibitor	PAFAH2 confirm
COc1cc(OC)c(C(=O)OCC(=O)NC2CCCC2)cc1OC	8.4	-6.6	5.0	1.9	51.7*	0.9	38.6*
Cn1c(N)c(C(=O)COC(=O)CCCc2nc3ccccc3s2)c(=O)n(C)c1=O	1.4	12.5	5.1	13.8	-1.1	5.7	nt
CCOc1ncccc1C(=O)OCC(=O)c1ccc(Br)s1	12.2	-4.0	0.5	1.9	50.3*	-2.5	35.2*
O=c1c2c(nc3nc(COc4ccccc4)[nH]n13)CCC2	4.7	-14.1	3.1	-1.0	61.4*	1.6	55.8*
O=C(O/N=C1\CCS(=O)(=O)c2sccc21)c1ccccc1	3.5	2.1	-4.0	5.8	73.3*	3.7	71.5*
Nc1cc(C(=O)OCC(=O)NCc2ccc(F)cc2)ccc1Cl	9.9	-3.9	1.2	10.5	55.3*	4.1	43.8*
Cc1cc(C)cc(NC(=O)CSc2nc3c(c(=O)[nH]2)CN(Cc2ccc(F)cc2)CC3)c1	5.8	3.4	8.6	4.3	30.7*	-6.2	17.0
C/C=C/c1cccc(-c2nc(C(=O)N3CCOCC3)cc3c2[C@@H](CCO)N(C(=O)NC(C)C)C3)c1	nt	-6.6	nt	nt	nt	-6.0	nt
CC(=O)Nc1ccc(C(=O)OCc2ccc(Cl)c(Cl)c2)cc1	0.7	18.3	5.1	4.0	60.9*	8.8	62.7*
O=C1C(=O)N(CNc2cccnc2)c2ccccc21	3.8	13.1	-0.8	6.6	8.4	9.3	nt
N#Cc1ccccc1NC(=O)COC(=O)c1ccc2c(c1)OCO2	3.9	3.2	4.3	8.2	61.6*	7.6	53.4*
CN(C)c1nc(=NCc2cccs2)ss1	nt	-15.8	4.6	5.4	3.7	-3.2	nt
COc1ccc(C(=O)N(C)C2CCCCC2)cc1S(=O)(=O)N1CCOCC1	2.6	-4.8	2.6	6.9	2.2	-10.3	nt
COc1ccc(CCNC(=S)N2CCN(S(=O)(=O)c3ccccc3)CC2)cc1	2.8	1.0	1.6	4.2	-0.9	7.2	nt
O=C(Nc1cccc(Cl)c1)c1cccnn1	6.3	-6.8	5.5	9.1	2.3	7.7	nt
CCC(C(=O)NC(C)(C)C)n1c(-c2ccc(C)cc2)nc2ccccc21 (centres undefined)	nt	2.1	nt	nt	nt	0.0	nt
COC(=O)C1CCN(C(=O)COC(=O)c2cc(-c3ccccc3)nc3ccc(OC)cc23)CC1	7.0	nt	5.4	-1.6	-6.0	nt	nt
COC(=O)C(C)Sc1nc2ccsc2c(=O)n1Cc1ccccc1 (centres undefined)	1.6	6.7	2.1	0.4	34.5*	-6.4	23.5
Cc1ccc(NC(=S)NCCSc2ccc(Cl)cc2)c(C)c1	-0.3	-5.7	14.6	3.2	-3.1	6.4	nt
O=C(COC(=O)c1c2c(nc3ccccc13)/C(=C\c1ccco1)CC2)NC1CCCC1	nt	12.1	10.0	6.3	29.1	-12.0	nt
